Legend:
Camelpox virus [1] = assay: Antiviral activity against Camelpox virus CML1 infected in HEL299 cells assessed as inhibition of virus-induced cytopathic effect after 6 days by Giemsa staining; assay type: functional, organism-based; conditions: CML1, HEL 299, 144 h
Camelpox virus [2] = assay: Antiviral activity against Camelpox virus CML14 infected in HEL299 cells assessed as inhibition of virus-induced cytopathic effect after 6 days by Giemsa staining; assay type: functional, organism-based; conditions: CML14, HEL 299, 144 h
[3] = Selectivity index, ratio of CC50 for HEL299 cells to EC50 for Camelpox virus CML14 infected in HEL299 cells; assay type: toxicity, cell-based, HEL 299; conditions: human, HEL299 cells; read-out: Ratio CC50/IC50
Camelpox virus [4] = assay: Antiviral activity against Camelpox virus CML14 infected in human PHK assessed as inhibition of virus-induced cytopathic effect after 6 days by Giemsa staining; assay type: functional, organism-based; conditions: CML14, 144 h
[5] = Selectivity index, ratio of CC50 for HEL299 cells to EC50 for Camelpox virus CML1 infected in HEL299 cells; assay type: toxicity, cell-based, HEL 299; conditions: human, HEL299 cells; read-out: Ratio CC50/IC50
[6] = Selectivity index, ratio of CC50 for human PHK to EC50 for Camelpox virus CML14 infected in human PHK
Camelpox virus [7] = assay: Antiviral activity against Camelpox virus CML1 infected in human PHK assessed as inhibition of virus-induced cytopathic effect after 6 days by Giemsa staining; assay type: functional, organism-based; conditions: CML1, 144 h
[8] = Cytotoxicity against human PHK after 4 days by Z1 Coulter counting analysis; conditions: PHK cells
Outline: (§1)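 Cell growth inhibition: HEL cells were seeded at 3.5 × 10³ per well and PHKs at 5 × 10³ per well. Serial dilutions were added in duplicate after 1 day (HEL) or 3 days (PHK). After 4 days with compound, cells were trypsinized and counted with a Coulter counter (8 μm lower limit). CC50 is the concentration reducing growth by 50%, mean ± SD of at least two experiments.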

[9] = Selectivity index, ratio of CC50 for human PHK to EC50 for Camelpox virus CML1 infected in human PHK
[10] = Cytotoxicity against HEL299 cells after 4 days by Z1 Coulter counting analysis; assay type: cell-based, HEL 299; conditions: human, HEL299 cells; outline: as §1

| Structure (SMILES) | EC50 (Camelpox virus [1]) | EC50 (Camelpox virus [2]) | selectivity ratio [3] | EC50 (Camelpox virus [4]) | selectivity ratio [5] | Ratio CC50/IC50 [6] | EC50 (Camelpox virus [7]) | CC50 at 96 h [8] | Ratio CC50/IC50 [9] | CC50 at 96 h [10] |
| --- | --- | --- | --- | --- | --- | --- | --- | --- | --- | --- |
| Nc1ncnc2c1ncn2CCOCP(=O)(O)O [ADEFOVIR] | > 183 µM | > 183 µM | < 1 | > 183 µM | < 1 | <0.4 | 162 µM | 76 µM | 0.5 | 211 µM |
| Nc1nc(NCCP(=O)(O)O)c2ncn(CCOCP(=O)(O)O)c2n1 | > 127 µM | > 127 µM | < 0.3 | > 127 µM | < 0.3 | <0.5 | > 127 µM | 59 µM | <0.5 | 43 µM |
| CN(C)c1ncnc2c1ncn2CCOCP(=O)(O)O | 29.4 µM | 24.6 µM | 1 | 10.9 µM | 1 | 0.1 | 8.5 µM | 1 µM | 0.1 | 22 µM |
| NC1=NC(OC[C@@H]2CP(=O)(O)CO2)=CC(N)N1O (stereo partly drawn) | 5.2 µM | 7.6 µM | 19 | 18.4 µM | 28 | 2 | 16.1 µM | 43 µM | 3 | 147 µM |
| Nc1nc(NCS(=O)(=O)O)c2ncn(CCOCP(=O)(O)O)c2n1 | 1.9 µM | 1.9 µM | 1 | 4.9 µM | 1 | 0.03 | 3.7 µM | 0.1 µM | 0.03 | 2 µM |
| Nc1nc(NCCC(=O)O)c2ncn(CCOCP(=O)(O)O)c2n1 | > 139 µM | > 139 µM | < 2 | > 139 µM | < 2 | <2 | > 139 µM | 258 µM | <2 | 294 µM |
| Nc1nc(N)c2ncn(CCOCP(=O)(O)O)c2n1 [PMEDAP] | > 173 µM | > 173 µM | < 1 | 63.7 µM | < 1 | 0.1 | 93 µM | 8 µM | 0.1 | 100 µM |
| Nc1nc(N(CC(=O)O)CC(=O)O)c2ncn(CCOCP(=O)(O)O)c2n1 | > 124 µM | > 124 µM |  | > 124 µM | 1 | 1 | > 124 µM | > 124 µM | 1 | > 124 µM |
| Nc1nc(NC(CC(=O)O)C(=O)O)c2ncn(CCOCP(=O)(O)O)c2n1 (racemic) | 48.3 µM | 46 µM | 0.4 | > 124 µM | 0.4 | <0.1 | > 124 µM | 16 µM | <0.1 | 20 µM |
| Nc1nc2c(ncn2CCOCP(=O)(O)O)c(=O)[nH]1 [GS-438] | 3.3 µM | 5.5 µM | 0.2 | 4.4 µM | 0.3 | 0.1 | 2.9 µM | 0.3 µM | 0.1 | 1 µM |
| Nc1nc(NCCCC(=O)O)c2ncn(CCOCP(=O)(O)O)c2n1 | > 134 µM | > 134 µM | < 2 | > 134 µM | < 2 | 1 | > 134 µM | > 134 µM | 1 | 282 µM |
| Nc1nc(N)c(Br)c(OCCOCP(=O)(O)O)n1 | > 156 µM | > 156 µM | < 0.3 | > 156 µM | < 0.3 |  | > 156 µM |  |  | 52 µM |
| Cc1nc(N)nc2c1ncn2CCOCP(=O)(O)O | > 174 µM | > 174 µM |  | > 174 µM | 1 | 0.4 | > 174 µM | > 70 µM | 0.4 | > 174 µM |
| C[C@@H](Cn1cnc2c(N)ncnc21)OCP(=O)(O)O | > 176 µM | > 176 µM |  | > 176 µM | 1 | 1 | > 176 µM | > 176 µM | 1 | > 176 µM |
| CC(C)CC(Nc1nc(N)nc2c1ncn2CCOCP(=O)(O)O)C(=O)O (racemic) | 53 µM | 44.3 µM | 0.3 | 87.4 µM | 0.2 | 0.1 | 77.8 µM | 8 µM | 0.1 | 12 µM |
| C[C@@H](O)[C@H](Nc1nc(N)nc2c1ncn2CCOCP(=O)(O)O)C(=O)O | 112 µM | 112 µM | 0.3 | > 128 µM | 0.3 | <0.2 | > 128 µM | 19 µM | <0.2 | 39 µM |
| C[C@H](O)[C@H](Nc1nc(N)nc2c1ncn2CCOCP(=O)(O)O)C(=O)O | 63 µM | 71.6 µM | 1 | > 128 µM | 1 | <0.1 | > 128 µM | > 16 µM | <0.1 | 56 µM |
| Nc1nc(NCCOCP(=O)(O)O)c2ncn(CCOCP(=O)(O)O)c2n1 | > 118 µM | > 118 µM |  | > 118 µM |  |  | > 118 µM |  |  |  |
| Nc1nc(NC(Cc2ccccc2)C(=O)O)c2ncn(CCOCP(=O)(O)O)c2n1 (racemic) | > 115 µM | > 115 µM | < 1 | > 115 µM | < 1 | <0.2 | > 115 µM | 27 µM | <0.2 | 101 µM |
| Nc1nc(Cl)c2ncn(CCOCP(=O)(O)O)c2n1 | 6.9 µM | 9.3 µM | 1 | 15.9 µM | 1 | 0.1 | 7.9 µM | 1 µM | 0.2 | 8 µM |
| Nc1nc(NCCS(=O)(=O)O)c2ncn(CCOCP(=O)(O)O)c2n1 | > 126 µM | > 126 µM | < 2 | > 126 µM | < 2 | <1 | > 126 µM | 102 µM | <1 | 258 µM |
| CC(O)C(Nc1nc(N)nc2c1ncn2CCOCP(=O)(O)O)C(=O)O (racemic) | 44.1 µM | 29 µM | 0.3 | 71.5 µM | 0.2 | 0.03 | 47.7 µM | 2 µM | 0.04 | 9 µM |

— ChEMBL document CHEMBL1137668, “Activities of several classes of acyclic nucleoside phosphonates against camelpox virus replication in different cell culture models” (Antimicrob Agents Chemother, 2007)
